Source: ChEMBL document CHEMBL3407388, “Synthesis, anticancer activity and molecular docking studies on a series of heterocyclic trans-cyanocombretastatin analogues as antitubulin agents” (2015)

How the values were obtained:
Assay type in all cases: functional
K562 = experiment: Cytotoxicity against human K562 cells assessed as growth inhibition after 48 hrs by SRB assay; conditions: K562, 48 h
How it was run: (§1)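 NCI 60-cell panel; compounds passing a single-dose screen (10−5 M, 48 h) were tested at five 10-fold dilutions (10−4 to 10−8 M) with 48 h drug exposure. GI50 is the molar concentration giving 50% reduction in net cell growth relative to cell numbers on day 0.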

HT-29 = experiment: Cytotoxicity against human HT-29 cells assessed as growth inhibition after 48 hrs by SRB assay; conditions: HT-29, 48 h; how it was run: as §1
LOX IMVI = experiment: Cytotoxicity against human LOXIMVI cells assessed as growth inhibition after 48 hrs by SRB assay; how it was run: as §1
786-0 = experiment: Cytotoxicity against human 786-0 cells assessed as growth inhibition after 48 hrs by SRB assay; conditions: 786-0, 48 h; how it was run: as §1
KM12 = experiment: Cytotoxicity against human KM12 cells assessed as growth inhibition after 48 hrs by SRB assay; conditions: KM12, 48 h; how it was run: as §1
[1] = Cytotoxicity against human UO31 cells assessed as growth inhibition after 48 hrs by SRB assay; conditions: UO-31, 48 h
COLO 205 = experiment: Cytotoxicity against human COLO205 cells assessed as growth inhibition after 48 hrs by SRB assay; conditions: COLO 205, 48 h; how it was run: as §1
SN12C = experiment: Cytotoxicity against human SN12C cells assessed as growth inhibition after 48 hrs by SRB assay; how it was run: as §1
HL-60(TB) = experiment: Cytotoxicity against human HL-60(TB) cells assessed as growth inhibition after 48 hrs by SRB assay; conditions: HL-60, 48 h
How it was run: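 NCI 60-cell panel, leukemia subpanel. Five-dose screen at 10-fold dilutions from 10−4 to 10−8 M with 48 h drug exposure. GI50 is the molar concentration giving 50% reduction in net cell growth compared with cell numbers on day 0.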

A498 = experiment: Cytotoxicity against human A498 cells assessed as growth inhibition after 48 hrs by SRB assay; conditions: A498, 48 h; how it was run: as §1
[2] = Cytotoxicity against human OVCAR3 cells assessed as growth inhibition after 48 hrs by SRB assay; conditions: OVCAR-3, 48 h; how it was run: as §1
CAKI-1 = experiment: Cytotoxicity against human Caki1 cells assessed as growth inhibition after 48 hrs by SRB assay; conditions: CAKI-1, 48 h; how it was run: as §1
[3] = Cytotoxicity against human OVCAR4 cells assessed as growth inhibition after 48 hrs by SRB assay; conditions: OVCAR-4, 48 h; how it was run: as §1
MOLT-4 = experiment: Cytotoxicity against human MOLT4 cells assessed as growth inhibition after 48 hrs by SRB assay; conditions: MOLT-4, 48 h; how it was run: as §1
M14 = experiment: Cytotoxicity against human M14 cells assessed as growth inhibition after 48 hrs by SRB assay; conditions: M14, 48 h; how it was run: as §1
SF-295 = experiment: Cytotoxicity against human SF295 cells assessed as growth inhibition after 48 hrs by SRB assay; conditions: SF-295, 48 h; how it was run: as §1
[4] = Cytotoxicity against human PC3 cells assessed as growth inhibition after 48 hrs by SRB assay; conditions: PC-3, 48 h; how it was run: as §1
SF-539 = experiment: Cytotoxicity against human SF539 cells assessed as growth inhibition after 48 hrs by SRB assay; conditions: SF-539, 48 h; how it was run: as §1
HCC 2998 = experiment: Cytotoxicity against human HCC2998 cells assessed as growth inhibition after 48 hrs by SRB assay; conditions: HCC 2998, 48 h; how it was run: as §1
NCI-H23 = experiment: Cytotoxicity against human NCI-H23 cells assessed as growth inhibition after 48 hrs by SRB assay; conditions: NCI-H23, 48 h; how it was run: as §1
SNB-19 = experiment: Cytotoxicity against human SNB19 cells assessed as growth inhibition after 48 hrs by SRB assay; conditions: SNB-19, 48 h; how it was run: as §1
NCI-H226 = experiment: Cytotoxicity against human NCI-H226 cells assessed as growth inhibition after 48 hrs by SRB assay; conditions: NCI-H226, 48 h; how it was run: as §1
SW-620 = experiment: Cytotoxicity against human SW620 cells assessed as growth inhibition after 48 hrs by SRB assay; conditions: SW-620, 48 h
BT-549 = experiment: Cytotoxicity against human BT549 cells assessed as growth inhibition after 48 hrs by SRB assay; conditions: BT-549, 48 h; how it was run: as §1
[5] = Cytotoxicity against human OVCAR5 cells assessed as growth inhibition after 48 hrs by SRB assay; conditions: OVCAR-5, 48 h; how it was run: as §1
[6] = Cytotoxicity against human NCI-ADR-RES cells assessed as growth inhibition after 48 hrs by SRB assay; how it was run: as §1
[7] = Cytotoxicity against human UACC62 cells assessed as growth inhibition after 48 hrs by SRB assay; conditions: UACC-62, 48 h
RXF 393 = experiment: Cytotoxicity against human RXF393 cells assessed as growth inhibition after 48 hrs by SRB assay; conditions: RXF 393, 48 h; how it was run: as §1
[8] = Cytotoxicity against human HCT15 cells assessed as growth inhibition after 48 hrs by SRB assay; conditions: HCT-15, 48 h; how it was run: as §1
[9] = Cytotoxicity against human HCT116 cells assessed as growth inhibition after 48 hrs by SRB assay; conditions: HCT-116, 48 h; how it was run: as §1
U-251 = experiment: Cytotoxicity against human U251 cells assessed as growth inhibition after 48 hrs by SRB assay; conditions: U-251, 48 h
SNB-75 = experiment: Cytotoxicity against human SNB75 cells assessed as growth inhibition after 48 hrs by SRB assay; conditions: SNB-75, 48 h
DU-145 = experiment: Cytotoxicity against human DU145 cells assessed as growth inhibition after 48 hrs by SRB assay; conditions: DU-145, 48 h; how it was run: as §1
[10] = Cytotoxicity against human Hs578T cells assessed as growth inhibition after 48 hrs by SRB assay; conditions: Hs-578T; how it was run: as §1
[11] = Cytotoxicity against human OVCAR8 cells assessed as growth inhibition after 48 hrs by SRB assay; conditions: OVCAR-8, 48 h; how it was run: as §1
MDA-MB-231 = experiment: Cytotoxicity against human MDA-MB-231 cells assessed as growth inhibition after 48 hrs by SRB assay; conditions: MDA-MB-231, 48 h; how it was run: as §1
TK-10 = experiment: Cytotoxicity against human TK10 cells assessed as growth inhibition after 48 hrs by SRB assay; conditions: TK-10, 48 h
IGROV-1 = experiment: Cytotoxicity against human IGROV1 cells assessed as growth inhibition after 48 hrs by SRB assay; conditions: IGROV-1, 48 h; how it was run: as §1
RPMI-8226 = experiment: Cytotoxicity against human RPMI8226 cells assessed as growth inhibition after 48 hrs by SRB assay; conditions: RPMI-8226, 48 h; how it was run: as §1
MCF7 = experiment: Cytotoxicity against human MCF7 cells assessed as growth inhibition after 48 hrs by SRB assay; conditions: MCF7, 48 h; how it was run: as §1
SK-OV-3 = experiment: Cytotoxicity against human SKOV3 cells assessed as growth inhibition after 48 hrs by SRB assay; conditions: SK-OV-3, 48 h; how it was run: as §1
SF-268 = experiment: Cytotoxicity against human SF268 cells assessed as growth inhibition after 48 hrs by SRB assay; conditions: SF-268, 48 h; how it was run: as §1
MDA-MB-435 = experiment: Cytotoxicity against human MDA-MB-435 cells assessed as growth inhibition after 48 hrs by SRB assay; conditions: MDA-MB-435, 48 h; how it was run: as §1

COc1cc(OC)cc(/C(C#N)=C/c2nc3ccccc3s2)c1
GI50 (K562): 333 nM | GI50 (HT-29): 438 nM | GI50 (LOX IMVI): 1840 nM | GI50 (786-0): 2440 nM | GI50 (KM12): 2010 nM | GI50 [1]: 679 nM | GI50 (COLO 205): 574 nM | GI50 (SN12C): 4680 nM | GI50 (HL-60(TB)): 345 nM | GI50 (A498): 417 nM | GI50 [2]: 285 nM | GI50 (CAKI-1): 482 nM | GI50 [3]: > 10000 nM | GI50 (MOLT-4): 3380 nM | GI50 (M14): 1210 nM | GI50 (SF-295): 2460 nM | GI50 [4]: 2740 nM | GI50 (SF-539): 1680 nM | GI50 (HCC 2998): 8390 nM | GI50 (NCI-H23): 2840 nM | GI50 (SNB-19): > 10000 nM | GI50 (NCI-H226): 4110 nM | GI50 (SW-620): 343 nM | GI50 (BT-549): 3450 nM | GI50 [5]: 4850 nM | GI50 [6]: 1470 nM | GI50 [7]: 755 nM | GI50 (RXF 393): 551 nM | GI50 [8]: 414 nM | GI50 [9]: 404 nM | GI50 (U-251): 1910 nM | GI50 (SNB-75): 2130 nM | GI50 (DU-145): 1070 nM | GI50 [10]: 2010 nM | GI50 [11]: 3130 nM | GI50 (MDA-MB-231): 6740 nM | GI50 (TK-10): 2780 nM | GI50 (IGROV-1): 706 nM | GI50 (RPMI-8226): 2290 nM | GI50 (MCF7): 399 nM | GI50 (SK-OV-3): 1790 nM | GI50 (SF-268): 3090 nM | GI50 (MDA-MB-435): 199 nM

COc1cc(/C(C#N)=C/c2cc3ccccc3[nH]2)cc(OC)c1OC
GI50 (K562): < 10 nM | GI50 (HT-29): < 10 nM | GI50 (LOX IMVI): < 10 nM | GI50 (786-0): < 10 nM | GI50 (KM12): < 10 nM | GI50 [1]: < 10 nM | GI50 (COLO 205): 16 nM | GI50 (SN12C): < 10 nM | GI50 (HL-60(TB)): < 10 nM | GI50 (A498): < 10 nM | GI50 [2]: < 10 nM | GI50 (CAKI-1): < 10 nM | GI50 [3]: 15200 nM | GI50 (MOLT-4): 23 nM | GI50 (M14): < 10 nM | GI50 (SF-295): < 10 nM | GI50 [4]: < 10 nM | GI50 (SF-539): < 10 nM | GI50 (HCC 2998): 18 nM | GI50 (NCI-H23): < 10 nM | GI50 (SNB-19): < 10 nM | GI50 (NCI-H226): < 10 nM | GI50 (SW-620): < 10 nM | GI50 (BT-549): < 10 nM | GI50 [5]: 80 nM | GI50 [6]: < 10 nM | GI50 [7]: < 10 nM | GI50 (RXF 393): < 10 nM | GI50 [8]: < 10 nM | GI50 [9]: < 10 nM | GI50 (U-251): < 10 nM | GI50 (SNB-75): < 10 nM | GI50 (DU-145): < 10 nM | GI50 [10]: < 10 nM | GI50 [11]: < 10 nM | GI50 (MDA-MB-231): 14 nM | GI50 (TK-10): < 10 nM | GI50 (IGROV-1): < 10 nM | GI50 (RPMI-8226): < 10 nM | GI50 (MCF7): 16 nM | GI50 (SK-OV-3): < 10 nM | GI50 (SF-268): 15 nM | GI50 (MDA-MB-435): < 10 nM

COc1cc(OC)cc(/C(C#N)=C/c2c[nH]c3ccccc23)c1
GI50 (K562): 43 nM | GI50 (HT-29): 38 nM | GI50 (LOX IMVI): 78 nM | GI50 (786-0): 77 nM | GI50 (KM12): 40 nM | GI50 [1]: 663 nM | GI50 (COLO 205): 47 nM | GI50 (SN12C): 77 nM | GI50 (HL-60(TB)): 31 nM | GI50 (A498): 35 nM | GI50 [2]: 31 nM | GI50 (CAKI-1): 35 nM | GI50 [3]: 3520 nM | GI50 (MOLT-4): 49 nM | GI50 (M14): 42 nM | GI50 (SF-295): 45 nM | GI50 [4]: 75 nM | GI50 (SF-539): 52 nM | GI50 (HCC 2998): 207 nM | GI50 (NCI-H23): 256 nM | GI50 (SNB-19): 62 nM | GI50 (NCI-H226): 8180 nM | GI50 (SW-620): 44 nM | GI50 (BT-549): 49 nM | GI50 [5]: 197 nM | GI50 [6]: 33 nM | GI50 [7]: 49 nM | GI50 (RXF 393): 83 nM | GI50 [8]: 53 nM | GI50 [9]: 42 nM | GI50 (U-251): 45 nM | GI50 (SNB-75): 34 nM | GI50 (DU-145): 130 nM | GI50 [10]: 611 nM | GI50 [11]: 103 nM | GI50 (MDA-MB-231): 644 nM | GI50 (TK-10): 10300 nM | GI50 (IGROV-1): 347 nM | GI50 (RPMI-8226): 65 nM | GI50 (MCF7): 41 nM | GI50 (SK-OV-3): 117 nM | GI50 (SF-268): 78 nM | GI50 (MDA-MB-435): 20 nM
